Data from ChEMBL document CHEMBL1154183, “Structure-based optimization of potent and selective inhibitors of the tyrosine kinase erythropoietin producing human hepatocellular carcinoma receptor B4 (EphB4)” (J Med Chem, 2009).

Key:
[1] = target: Mitogen-activated protein kinase 13 (Homo sapiens) (UniProt O15264); assay: Inhibition of p38delta assessed as remaining enzyme activity at 3 uM relative to DMSO
[2] = target: 3-phosphoinositide-dependent protein kinase 1 (Homo sapiens) (UniProt O15530); assay: Inhibition of PDK1 assessed as remaining enzyme activity at 3 uM relative to DMSO
[3] = Inhibition of Aurora assessed as remaining enzyme activity at 3 uM relative to DMSO
Method in brief: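 Panel assay run robotically at room temperature for 30 min with 10 mM magnesium acetate and [γ-33P]ATP (800 cpm/pmol) at 5, 20 or 50 μM, chosen per kinase to be at or below its ATP Km. Reactions were started with MgATP, stopped with orthophosphoric acid and spotted on P81 filters. Activity is the mean of duplicates at a single inhibitor concentration, as % of DMSO control.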

[4] = target: Serine/threonine-protein kinase 3 (Homo sapiens) (UniProt Q13188); assay: Inhibition of MST2 assessed as remaining enzyme activity at 3 uM relative to DMSO
Method in brief: (§1)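 Radiometric kinase assay run robotically at room temperature for 30 min. Contained 10 mM magnesium acetate and [γ-33P]ATP (800 cpm/pmol) at 5, 20 or 50 μM, chosen per kinase to be at or below its ATP Km. Reactions were started with MgATP, stopped with orthophosphoric acid and spotted onto P81 filters. Result is mean % activity of duplicates at one inhibitor concentration versus DMSO control.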

[5] = target: Mitogen-activated protein kinase 15 (Homo sapiens) (UniProt Q8TD08); assay: Inhibition of ERK8 assessed as remaining enzyme activity at 3 uM relative to DMSO
Method in brief: (§2)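 Dundee kinase panel, radiometric: [γ-33P]ATP (800 cpm/pmol) at 5, 20 or 50 μM, at or below each kinase's ATP Km; 10 mM magnesium acetate; robotic, room temperature, 30 min. Reactions started with MgATP, stopped with orthophosphoric acid, spotted onto P81 filters. Inhibitor tested at a single concentration; mean % activity of duplicates relative to DMSO control.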

[6] = target: RAF proto-oncogene serine/threonine-protein kinase (Homo sapiens) (UniProt P04049); assay: Binding affinity to RAF1 assessed as percentage of kinase remaining bound to the bead at 1 uM by T7 phage display based binding assay
Method in brief: (§3)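 Competition binding assay run by a contract lab. Each kinase was expressed as a fusion to T7 phage, full-length for small kinases and catalytic domain for large ones. Phage were mixed with an immobilized known kinase inhibitor on streptavidin magnetic beads and with test compound at a single 1 μM. Kinase/phage still bound to the beads was quantified by qPCR and expressed as % of DMSO control.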

[7] = target: Fibroblast growth factor receptor 1 (Homo sapiens) (UniProt P11362); assay: Inhibition of FGF-R1 assessed as remaining enzyme activity at 1 uM relative to DMSO; method in brief: as §2
[8] = target: Serine/threonine-protein kinase 3 (Homo sapiens) (UniProt Q13188); assay: Inhibition of MST2 assessed as remaining enzyme activity at 1 uM relative to DMSO; method in brief: as §1
[9] = target: Calcium/calmodulin-dependent protein kinase kinase 2 (Homo sapiens) (UniProt Q96RR4); assay: Inhibition of CAMKKbeta assessed as remaining enzyme activity at 1 uM relative to DMSO; method in brief: as §2
[10] = target: Mitogen-activated protein kinase 8 (Homo sapiens) (UniProt P45983); assay: Inhibition of JNK1 assessed as remaining enzyme activity at 1 uM relative to DMSO
Method in brief: (§4)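 Radiometric kinase assay run robotically at room temperature for 30 min, linear in time and enzyme. Conditions: 10 mM magnesium acetate, [γ-33P]ATP (800 cpm/pmol) at 5, 20 or 50 μM per kinase, at or below its ATP Km. Started with MgATP and stopped with orthophosphoric acid, then spotted on P81 filters. Reported as mean % activity of duplicates versus DMSO controls.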

[11] = target: Tyrosine-protein kinase BTK (Homo sapiens) (UniProt Q06187); assay: Inhibition of BTK assessed as remaining enzyme activity at 1 uM relative to DMSO; method in brief: as §2
[12] = target: MAP kinase-interacting serine/threonine-protein kinase 1 (Homo sapiens) (UniProt Q9BUB5); assay: Inhibition of MNK1 assessed as remaining enzyme activity at 1 uM relative to DMSO; method in brief: as §1
[13] = target: Ephrin type-B receptor 3 (Homo sapiens, UniProt P54753); assay: Inhibition of EphB3 by [gamma33-P]ATP based assay
Method in brief: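 Radiometric [γ-33P]ATP kinase assay against Eph kinases, following a protocol similar to the Mg-acetate/MgATP filter-binding method.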

[14] = target: TGF-beta receptor type-1 (Homo sapiens) (UniProt P36897); assay: Binding affinity to TGFBR1 assessed as percentage of kinase remaining bound to the bead at 1 uM by T7 phage display based binding assay; method in brief: as §3
[15] = target: Tyrosine-protein kinase ABL1 (Homo sapiens) (UniProt P00519); assay: Binding affinity to phosphorylated ABL1 assessed as percentage of kinase remaining bound to the bead at 1 uM by T7 phage display based binding assay; method in brief: as §3
[16] = target: NUAK family SNF1-like kinase 1 (Homo sapiens) (UniProt O60285); assay: Inhibition of NUAK1 assessed as remaining enzyme activity at 1 uM relative to DMSO; method in brief: as §1
[17] = target: Dual specificity testis-specific protein kinase 1 (Homo sapiens) (UniProt Q15569); assay: Binding affinity to TESK1 assessed as percentage of kinase remaining bound to the bead at 1 uM by T7 phage display based binding assay; method in brief: as §3
[18] = target: Ephrin type-B receptor 6 (Homo sapiens) (UniProt O15197); assay: Binding affinity to EPHB6 assessed as percentage of kinase remaining bound to the bead at 1 uM by T7 phage display based binding assay; method in brief: as §3
[19] = target: Mast/stem cell growth factor receptor Kit (Homo sapiens) (UniProt P10721); assay: Binding affinity to KIT assessed as percentage of kinase remaining bound to the bead at 1 uM by T7 phage display based binding assay; method in brief: as §3
[20] = target: Ephrin type-B receptor 3 (Homo sapiens) (UniProt P54753); assay: Inhibition of EPHB3 assessed as remaining enzyme activity at 1 uM relative to DMSO; method in brief: as §4
[21] = target: Mitogen-activated protein kinase 14 (Homo sapiens) (UniProt Q16539); assay: Inhibition of p38alpha assessed as remaining enzyme activity at 1 uM relative to DMSO
[22] = target: Receptor tyrosine-protein kinase erbB-2 (Homo sapiens) (UniProt P04626); assay: Binding affinity to ERBB2 assessed as percentage of kinase remaining bound to the bead at 1 uM by T7 phage display based binding assay; method in brief: as §3
[23] = target: Tyrosine-protein kinase Blk (Homo sapiens) (UniProt P51451); assay: Binding affinity to BLK assessed as percentage of kinase remaining bound to the bead at 1 uM by T7 phage display based binding assay; method in brief: as §3
[24] = target: Tyrosine-protein kinase Tec (Homo sapiens) (UniProt P42680); assay: Binding affinity to TEC assessed as percentage of kinase remaining bound to the bead at 1 uM by T7 phage display based binding assay; method in brief: as §3
[25] = target: Bone morphogenetic protein receptor type-1B (Homo sapiens) (UniProt O00238); assay: Binding affinity to BMPR1B assessed as percentage of kinase remaining bound to the bead at 1 uM by T7 phage display based binding assay; method in brief: as §3

Serine/threonine-protein kinase 3 (Homo sapiens), sequence (Q13188 whole entry): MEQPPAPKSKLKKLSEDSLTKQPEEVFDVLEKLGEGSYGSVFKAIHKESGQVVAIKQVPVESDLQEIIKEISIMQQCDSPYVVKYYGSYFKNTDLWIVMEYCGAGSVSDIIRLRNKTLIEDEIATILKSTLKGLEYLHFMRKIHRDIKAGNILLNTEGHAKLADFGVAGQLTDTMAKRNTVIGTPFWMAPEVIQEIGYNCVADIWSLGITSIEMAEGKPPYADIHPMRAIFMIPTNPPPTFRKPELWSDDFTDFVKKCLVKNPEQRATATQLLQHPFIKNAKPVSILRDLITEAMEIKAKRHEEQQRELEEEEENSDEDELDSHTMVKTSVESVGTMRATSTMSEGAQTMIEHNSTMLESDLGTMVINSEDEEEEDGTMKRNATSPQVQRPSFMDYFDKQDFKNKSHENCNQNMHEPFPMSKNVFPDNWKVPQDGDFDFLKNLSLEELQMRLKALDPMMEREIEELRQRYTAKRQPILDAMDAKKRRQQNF
Mitogen-activated protein kinase 13 (Homo sapiens), sequence (O15264 whole entry): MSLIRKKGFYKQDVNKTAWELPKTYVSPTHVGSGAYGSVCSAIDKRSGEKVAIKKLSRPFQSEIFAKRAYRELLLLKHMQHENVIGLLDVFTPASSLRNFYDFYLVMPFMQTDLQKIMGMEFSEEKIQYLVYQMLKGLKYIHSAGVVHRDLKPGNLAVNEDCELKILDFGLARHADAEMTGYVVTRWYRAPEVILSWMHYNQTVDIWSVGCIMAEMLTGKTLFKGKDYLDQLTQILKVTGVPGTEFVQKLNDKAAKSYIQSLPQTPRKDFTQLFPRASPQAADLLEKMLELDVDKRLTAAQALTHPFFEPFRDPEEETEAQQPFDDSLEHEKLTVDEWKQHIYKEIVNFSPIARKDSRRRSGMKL
Tyrosine-protein kinase ABL1 (Homo sapiens), sequence (P00519 whole entry): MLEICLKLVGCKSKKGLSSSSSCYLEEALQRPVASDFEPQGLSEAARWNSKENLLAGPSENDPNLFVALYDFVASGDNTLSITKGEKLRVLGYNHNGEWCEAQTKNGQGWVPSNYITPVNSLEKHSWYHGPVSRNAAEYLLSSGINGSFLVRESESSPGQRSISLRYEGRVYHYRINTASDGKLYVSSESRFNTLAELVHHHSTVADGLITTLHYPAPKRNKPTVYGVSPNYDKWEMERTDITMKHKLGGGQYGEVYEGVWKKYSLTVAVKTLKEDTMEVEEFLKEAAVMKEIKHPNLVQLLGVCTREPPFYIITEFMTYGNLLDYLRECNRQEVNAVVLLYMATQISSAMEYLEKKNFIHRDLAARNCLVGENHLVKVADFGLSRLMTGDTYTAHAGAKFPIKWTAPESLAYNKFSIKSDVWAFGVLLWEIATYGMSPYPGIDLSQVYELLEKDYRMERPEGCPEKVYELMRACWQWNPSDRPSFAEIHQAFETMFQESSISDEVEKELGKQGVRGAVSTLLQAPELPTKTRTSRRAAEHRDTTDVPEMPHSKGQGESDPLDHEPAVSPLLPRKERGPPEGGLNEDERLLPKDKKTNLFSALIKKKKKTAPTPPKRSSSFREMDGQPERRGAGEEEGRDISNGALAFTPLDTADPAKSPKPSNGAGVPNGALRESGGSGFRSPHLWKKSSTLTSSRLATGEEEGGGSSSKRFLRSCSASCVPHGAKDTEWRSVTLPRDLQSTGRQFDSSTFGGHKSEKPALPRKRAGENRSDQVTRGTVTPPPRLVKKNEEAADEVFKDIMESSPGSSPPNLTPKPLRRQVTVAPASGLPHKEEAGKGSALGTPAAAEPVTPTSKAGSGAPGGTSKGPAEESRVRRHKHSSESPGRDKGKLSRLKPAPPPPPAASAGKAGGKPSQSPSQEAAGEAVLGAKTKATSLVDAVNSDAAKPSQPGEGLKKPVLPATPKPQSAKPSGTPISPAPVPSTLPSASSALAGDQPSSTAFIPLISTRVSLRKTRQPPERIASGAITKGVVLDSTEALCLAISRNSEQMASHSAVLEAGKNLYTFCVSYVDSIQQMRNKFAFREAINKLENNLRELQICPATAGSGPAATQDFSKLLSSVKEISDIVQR
Fibroblast growth factor receptor 1 (Homo sapiens), sequence (P11362 22-822 limits assumed): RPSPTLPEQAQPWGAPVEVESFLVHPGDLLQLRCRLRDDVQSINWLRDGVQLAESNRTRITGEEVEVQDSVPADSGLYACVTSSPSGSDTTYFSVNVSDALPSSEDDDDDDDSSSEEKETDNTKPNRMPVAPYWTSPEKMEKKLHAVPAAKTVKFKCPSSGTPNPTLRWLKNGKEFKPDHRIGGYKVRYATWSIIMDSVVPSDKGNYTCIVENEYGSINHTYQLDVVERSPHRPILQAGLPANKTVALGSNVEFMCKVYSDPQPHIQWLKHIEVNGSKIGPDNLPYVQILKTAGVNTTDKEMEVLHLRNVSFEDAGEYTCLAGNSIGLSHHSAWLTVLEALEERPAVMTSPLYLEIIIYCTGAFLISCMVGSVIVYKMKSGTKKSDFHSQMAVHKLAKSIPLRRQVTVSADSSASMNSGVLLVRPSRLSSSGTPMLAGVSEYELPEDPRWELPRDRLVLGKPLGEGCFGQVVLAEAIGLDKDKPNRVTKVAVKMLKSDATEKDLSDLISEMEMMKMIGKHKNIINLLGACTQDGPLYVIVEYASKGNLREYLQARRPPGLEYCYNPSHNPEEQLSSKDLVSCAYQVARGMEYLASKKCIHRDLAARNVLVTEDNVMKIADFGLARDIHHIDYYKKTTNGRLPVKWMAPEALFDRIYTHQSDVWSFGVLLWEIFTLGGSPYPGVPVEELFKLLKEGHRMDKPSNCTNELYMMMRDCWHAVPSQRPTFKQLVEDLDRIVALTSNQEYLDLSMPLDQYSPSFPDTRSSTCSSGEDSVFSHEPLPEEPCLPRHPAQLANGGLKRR
Ephrin type-B receptor 3 (Homo sapiens), sequence (P54753 whole entry): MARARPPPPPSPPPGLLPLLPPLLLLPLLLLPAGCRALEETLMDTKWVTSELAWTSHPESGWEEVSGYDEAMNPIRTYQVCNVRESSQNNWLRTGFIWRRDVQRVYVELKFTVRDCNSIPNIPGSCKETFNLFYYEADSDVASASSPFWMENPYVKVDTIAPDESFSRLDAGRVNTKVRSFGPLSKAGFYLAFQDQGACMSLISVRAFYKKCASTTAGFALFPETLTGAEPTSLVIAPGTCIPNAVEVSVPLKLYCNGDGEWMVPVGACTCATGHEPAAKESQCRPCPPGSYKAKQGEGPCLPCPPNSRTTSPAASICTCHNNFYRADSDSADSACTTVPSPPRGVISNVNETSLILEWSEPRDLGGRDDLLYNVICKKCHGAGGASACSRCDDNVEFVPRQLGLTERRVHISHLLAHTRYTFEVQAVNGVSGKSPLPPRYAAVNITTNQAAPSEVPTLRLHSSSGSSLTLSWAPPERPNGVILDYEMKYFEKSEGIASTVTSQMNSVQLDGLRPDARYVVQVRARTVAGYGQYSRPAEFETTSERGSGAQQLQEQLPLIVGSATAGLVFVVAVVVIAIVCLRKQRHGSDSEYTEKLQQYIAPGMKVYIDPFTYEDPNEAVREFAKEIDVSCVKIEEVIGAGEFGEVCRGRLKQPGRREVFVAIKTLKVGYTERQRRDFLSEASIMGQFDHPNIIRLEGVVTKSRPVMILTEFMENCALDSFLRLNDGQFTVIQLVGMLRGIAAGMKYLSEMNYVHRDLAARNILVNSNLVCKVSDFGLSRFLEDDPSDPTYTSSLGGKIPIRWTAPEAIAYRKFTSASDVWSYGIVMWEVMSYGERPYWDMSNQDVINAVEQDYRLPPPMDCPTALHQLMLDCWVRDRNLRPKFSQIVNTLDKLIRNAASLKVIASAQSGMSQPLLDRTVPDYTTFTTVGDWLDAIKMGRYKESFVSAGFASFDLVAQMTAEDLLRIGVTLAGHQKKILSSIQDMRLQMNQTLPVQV
Ephrin type-B receptor 3, sequence (P54753 whole entry): as above
Mast/stem cell growth factor receptor Kit (Homo sapiens), sequence (P10721 whole entry): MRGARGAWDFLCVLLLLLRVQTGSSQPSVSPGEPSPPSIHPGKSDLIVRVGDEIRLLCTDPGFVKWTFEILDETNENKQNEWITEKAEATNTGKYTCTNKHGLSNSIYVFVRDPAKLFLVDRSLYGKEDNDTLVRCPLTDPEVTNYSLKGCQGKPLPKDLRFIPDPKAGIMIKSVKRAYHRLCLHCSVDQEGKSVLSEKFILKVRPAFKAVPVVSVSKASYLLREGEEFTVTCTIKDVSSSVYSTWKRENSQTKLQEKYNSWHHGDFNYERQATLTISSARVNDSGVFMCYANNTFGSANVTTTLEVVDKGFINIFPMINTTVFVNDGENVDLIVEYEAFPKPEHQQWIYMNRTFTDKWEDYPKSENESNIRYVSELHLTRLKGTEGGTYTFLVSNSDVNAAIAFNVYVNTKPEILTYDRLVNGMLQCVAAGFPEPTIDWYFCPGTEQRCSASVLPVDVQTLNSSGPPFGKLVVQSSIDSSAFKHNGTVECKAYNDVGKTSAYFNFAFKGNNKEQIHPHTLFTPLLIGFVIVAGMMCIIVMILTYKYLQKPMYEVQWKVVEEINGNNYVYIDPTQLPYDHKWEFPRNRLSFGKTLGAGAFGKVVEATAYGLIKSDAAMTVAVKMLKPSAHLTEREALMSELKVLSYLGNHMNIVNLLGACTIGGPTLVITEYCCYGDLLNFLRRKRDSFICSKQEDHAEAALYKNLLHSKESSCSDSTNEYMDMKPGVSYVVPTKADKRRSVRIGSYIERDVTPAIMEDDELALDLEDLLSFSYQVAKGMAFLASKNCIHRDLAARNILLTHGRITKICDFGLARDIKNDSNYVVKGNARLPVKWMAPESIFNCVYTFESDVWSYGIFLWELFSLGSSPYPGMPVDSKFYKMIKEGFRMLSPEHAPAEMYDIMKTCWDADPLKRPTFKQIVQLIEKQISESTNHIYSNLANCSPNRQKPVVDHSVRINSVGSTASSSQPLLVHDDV

SMILES: COc1ccccc1-n1c(-c2ccccc2C)cn2c3c(=O)[nH]c(=O)n(C)c3nc12
- Activity [1]: 94%
- Activity [2]: 109%
- Activity [3]: 104%
- Activity [4]: 95%
- Activity [5]: 109%

SMILES: COc1ccccc1-n1c(-c2cc(O)ccc2C)cn2c3c(=O)[nH]c(=O)n(C)c3nc12
- Activity [6]: 14%
- Activity [7]: 62%
- Activity [8]: 111%
- Activity [9]: 104%
- Activity [10]: 96%
- Activity [11]: 33%
- Activity [12]: 94%
- IC50 [13]: 15 nM
- Activity [14]: 3.6%
- Activity [15]: 0.15%
- Activity [16]: 133%
- Activity [17]: 9.8%
- Activity [18]: 32%
- Activity [19]: 88%
- Activity [20]: 3%
- Activity [21]: 97%
- Activity [22]: 27%
- Activity [23]: 0.6%
- Activity [24]: 100%
- Activity [25]: 0.9%
